From ChEMBL document CHEMBL1926565, “Synthesis, antiproliferative activities and telomerase inhibition evaluation of novel asymmetrical 1,2-disubstituted amidoanthraquinone derivatives” (Eur J Med Chem, 2012)
Activity calls are given as the source filed them. The calls are words filed in the database; no cut-off is given here.

Columns and labels:
[1] = Growth of human H1299 cells at 100 uM 48 hrs by MTT assay; settings: NCI-H1299, 48 h
[2] = Growth of human H1299 cells at 1 uM after 48 hrs by MTT assay; settings: NCI-H1299, 48 h
[3] = molecular target: Telomerase reverse transcriptase (Homo sapiens) (UniProt O14746); test: Residual activity of human TERT in H1299 cells at 100 uM after 24 hrs by SEAP reporter gene assay
[4] = molecular target: Telomerase reverse transcriptase (Homo sapiens) (UniProt O14746); test: Residual activity of human TERT in H1299 cells at 10 uM after 24 hrs by SEAP reporter gene assay
[5] = molecular target: Telomerase reverse transcriptase (Homo sapiens) (UniProt O14746); test: Residual activity of human TERT in H1299 cells at 1 uM after 24 hrs by SEAP reporter gene assay
[6] = Growth of human H1299 cells at 10 uM after 48 hrs by MTT assay; settings: NCI-H1299, 48 h
[7] = molecular target: Telomerase reverse transcriptase (Homo sapiens) (UniProt O14746); test: Inhibition of telomerase activity in human H1299 cell free extract at 10 uM by modified TRAP assay
Procedure, shortened: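 TRAP assay using total cell lysate from H1299 lung cancer cells as the telomerase source, with protein measured against BSA standards. Compounds tested at 10 µM. Controls were lysate without inhibitor (positive) and RNase A-treated extract without inhibitor (negative).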

PC-3 = test: Cytotoxicity against human PC3 cells after 48 hrs by SRB assay; format: functional, cell-based; settings: PC-3, 48 h
Procedure, shortened: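 PC-3 cells grown in RPMI1640 with 10% FBS at 37 °C, 5% CO₂. Seeded in medium with 5% FBS; after 24 h, one plate fixed with 10% TCA as T₀. Compound or 0.1% DMSO vehicle added for 48 h, then TCA fixation and 0.4% SRB in 1% acetic acid. Dye solubilized in 10 mM Trizma base, absorbance read at 515 nm. IC50 is the concentration giving 50% reduction of the protein gain in controls.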

Sequence of Telomerase reverse transcriptase (Homo sapiens) (O14746 whole entry): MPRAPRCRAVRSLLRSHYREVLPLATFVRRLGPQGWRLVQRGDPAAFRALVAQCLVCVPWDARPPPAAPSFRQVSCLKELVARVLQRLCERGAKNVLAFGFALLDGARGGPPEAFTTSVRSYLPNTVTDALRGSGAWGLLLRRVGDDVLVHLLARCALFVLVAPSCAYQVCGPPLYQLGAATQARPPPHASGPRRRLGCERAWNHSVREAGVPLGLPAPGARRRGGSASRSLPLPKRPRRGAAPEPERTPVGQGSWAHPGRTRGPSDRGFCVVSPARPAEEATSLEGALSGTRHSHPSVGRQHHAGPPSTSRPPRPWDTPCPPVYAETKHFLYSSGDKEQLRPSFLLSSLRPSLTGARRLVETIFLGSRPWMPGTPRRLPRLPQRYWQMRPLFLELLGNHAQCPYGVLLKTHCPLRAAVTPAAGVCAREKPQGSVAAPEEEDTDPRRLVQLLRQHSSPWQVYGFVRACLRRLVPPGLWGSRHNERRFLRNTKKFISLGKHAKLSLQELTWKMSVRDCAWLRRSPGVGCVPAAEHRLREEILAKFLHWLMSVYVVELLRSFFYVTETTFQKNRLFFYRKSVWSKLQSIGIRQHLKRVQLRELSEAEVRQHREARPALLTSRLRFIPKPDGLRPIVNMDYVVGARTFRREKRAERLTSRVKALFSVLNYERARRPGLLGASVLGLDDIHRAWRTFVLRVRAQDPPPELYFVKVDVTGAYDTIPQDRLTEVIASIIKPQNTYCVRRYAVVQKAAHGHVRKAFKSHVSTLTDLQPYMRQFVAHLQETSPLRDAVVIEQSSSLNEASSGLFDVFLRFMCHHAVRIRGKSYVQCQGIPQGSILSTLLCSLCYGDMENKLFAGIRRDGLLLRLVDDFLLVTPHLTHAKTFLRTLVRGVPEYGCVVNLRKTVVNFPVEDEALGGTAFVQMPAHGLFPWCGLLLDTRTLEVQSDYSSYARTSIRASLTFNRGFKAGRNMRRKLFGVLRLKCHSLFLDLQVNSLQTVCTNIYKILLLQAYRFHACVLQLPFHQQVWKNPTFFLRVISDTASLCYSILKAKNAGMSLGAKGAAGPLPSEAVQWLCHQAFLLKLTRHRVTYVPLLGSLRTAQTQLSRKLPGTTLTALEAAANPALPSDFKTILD

SMILES	growth, % of control at 100 µM [1]	growth, % of control at 1 µM [2]	residual activity [3]	residual activity [4]	residual activity [5]	growth, % of control at 10 µM [6]	inhibition [7]	IC50 (PC-3)
O=C(CCl)Nc1ccc2c(c1NC(=O)CCCCl)C(=O)c1ccccc1C2=O	62%	100%	30%	97%	108%	116%	inactive	1.12 µM
Cc1ccccc1C(=O)Nc1c(NC(=O)CCl)ccc2c1C(=O)c1ccccc1C2=O	0%	73%	0%	0%	98%	0%	inactive	3.67 µM
Cc1ccc(C(=O)Nc2c(NC(=O)CN(C)CCc3ccccn3)ccc3c2C(=O)c2ccccc2C3=O)cc1	1%	90%	22%	11%	94%	46%	inactive	6.68 µM
Nc1c(NC(=O)CCl)ccc2c1C(=O)c1ccccc1C2=O	0%	8%	13%	13%	15%	0%	inactive	1.65 µM
O=C(CCl)Nc1ccc2c(c1NC(=O)c1ccco1)C(=O)c1ccccc1C2=O	2%	80%	2%	2%	84%	0%	inactive	2.44 µM
O=C1c2c(O)ccc(O)c2C(=O)c2c(NCCNCCO)ccc(NCCNCCO)c21 [MITOXANTRONE]	–	–	–	–	–	–	–	0.29 µM
O=C(CCl)Nc1ccc2c(c1NC(=O)c1ccc(Cl)cc1)C(=O)c1ccccc1C2=O	4%	92%	4%	6%	98%	5%	inactive	> 20 µM
O=C(CCl)Nc1ccc2c(c1NC(=O)c1ccccc1C(F)(F)F)C(=O)c1ccccc1C2=O	0%	93%	2%	4%	93%	3%	inactive	3.42 µM
O=C(CCl)Nc1ccc2c(c1NC(=O)Cc1ccc(F)cc1)C(=O)c1ccccc1C2=O	6%	88%	1%	8%	93%	7%	inactive	> 20 µM
O=C(CCl)Nc1ccc2c(c1NC(=O)c1ccccc1)C(=O)c1ccccc1C2=O	5%	101%	15%	94%	96%	83%	inactive	0.95 µM
O=C(CCl)Nc1ccc2c(c1NC(=O)c1cccs1)C(=O)c1ccccc1C2=O	0%	0%	2%	3%	5%	2%	inactive	2.64 µM
O=C(CCl)Nc1ccc2c(c1NC(=O)c1ccc(F)cc1)C(=O)c1ccccc1C2=O	0%	10%	0%	2%	11%	4%	inactive	3.14 µM
O=C(CCl)Nc1ccc2c(c1NC(=O)c1ccccc1F)C(=O)c1ccccc1C2=O	0%	78%	2%	5%	105%	2%	inactive	> 20 µM
Cc1ccc(C(=O)Nc2c(NC(=O)CN3CCN(CCO)CC3)ccc3c2C(=O)c2ccccc2C3=O)cc1	0%	71%	0%	8%	76%	44%	inactive	2.07 µM
Cc1ccc(C(=O)Nc2c(NC(=O)CN3CCSCC3)ccc3c2C(=O)c2ccccc2C3=O)cc1	20%	85%	12%	72%	88%	69%	inactive	19.1 µM
Cc1cccc(C(=O)Nc2c(NC(=O)CCl)ccc3c2C(=O)c2ccccc2C3=O)c1	0%	72%	0%	0%	116%	0%	inactive	3.79 µM
O=C(CCl)Nc1ccc2c(c1NC(=O)c1ccccc1Cl)C(=O)c1ccccc1C2=O	0%	101%	1%	5%	81%	6%	inactive	3.09 µM
O=C(CCl)Nc1ccc2c(c1NC(=O)c1ccc(C(F)(F)F)cc1)C(=O)c1ccccc1C2=O	0%	86%	6%	8%	85%	6%	inactive	6.67 µM
O=C(CCCCl)Nc1ccc2c(c1NC(=O)CCCCl)C(=O)c1ccccc1C2=O	19%	103%	15%	92%	113%	79%	inactive	3.94 µM
Cc1ccc(C(=O)Nc2c(NC(=O)CN3CCN(c4ccccc4)CC3)ccc3c2C(=O)c2ccccc2C3=O)cc1	23%	80%	15%	88%	93%	76%	inactive	> 20 µM
Cc1cc(C(=O)Nc2c(NC(=O)CCl)ccc3c2C(=O)c2ccccc2C3=O)c(C)o1	0%	96%	0%	2%	81%	2%	inactive	4.31 µM
COc1cccc2c1C(=O)c1c(O)c3c(c(O)c1C2=O)C[C@@](O)(C(=O)CO)C[C@@H]3O[C@H]1C[C@H](N)[C@H](O)[C@H](C)O1 [DOXORUBICIN]	–	–	–	–	–	–	–	0.25 µM
Cc1ccc(C(=O)Nc2c(NC(=O)CN3CCN(c4ccccn4)CC3)ccc3c2C(=O)c2ccccc2C3=O)cc1	6%	105%	9%	64%	97%	100%	inactive	> 20 µM
O=C(CCl)Nc1ccc2c(c1NC(=O)CCCl)C(=O)c1ccccc1C2=O	19%	103%	15%	92%	113%	79%	inactive	1.23 µM
O=C(CCl)Nc1ccc2c(c1NC(=O)CCl)C(=O)c1ccccc1C2=O	0%	8%	13%	13%	15%	0%	inactive	1.19 µM
O=C(CCl)Nc1ccc2c(c1NC(=O)c1ccno1)C(=O)c1ccccc1C2=O	0%	105%	1%	4%	92%	3%	inactive	3.78 µM
O=C(CCCl)Nc1ccc2c(c1NC(=O)CCCl)C(=O)c1ccccc1C2=O	5%	101%	15%	94%	96%	83%	inactive	> 20 µM
